Measurements pooled from the literature.
Protocols differ between the studies behind these lines.
Organism: Staphylococcus aureus
Observed: microbial growth

| Structure (SMILES) | test | system | setting | inhibition zone [mm] |
| --- | --- | --- | --- | --- |
| COc1cc(C=CC(=O)CC(c2ccc(N(C)C)cc2)n2ccnc2)ccc1O (centres unmarked) | disc diffusion | ATCC29213 | 500 µg/mL | 10.7 |
| Cc1ccc2nc(-n3nc(C)c4c3-c3ccccc3C4=O)sc2c1 | well diffusion | NCIM5021 | 250 µg/mL | 11 |
| O=C(O)c1cn(C2CC2)c2cc(N3CCNCC3)c(F)cc2c1=O | disc diffusion |  | 100 µg/mL, 24 h | 24 |
| COc1cc(C=Cc2cc(-c3ccc(N(C)C)cc3)nc(O)n2)ccc1O | disc diffusion | ATCC29213 | 500 µg/mL | 6.33 |
| COc1ccc2nc(-n3nc(CC(C)C)c4c3-c3ccccc3C4=O)sc2c1 | well diffusion | NCIM5021 | 1000 µg/mL | 13 |
| CC(=O)C1=C(C)N2NC(c3ccccc3O)N(C(Cc3c[nH]c4ccccc34)C(=O)O)C2=NC1c1ccc(Cl)cc1 (centres unmarked) |  | ATCC25923 | 15 µg/mL, 24 h | 32 |
| CC(C)c1nn(-c2nc3ccccc3s2)c2c1C(=O)c1ccccc1-2 | well diffusion | NCIM5021 | 125 µg/mL | 10 |
| COc1cc(C=CC(=O)CC(c2ccc([N+](=O)[O-])cc2)n2ccnc2)ccc1O (centres unmarked) | disc diffusion | ATCC29213 | 500 µg/mL | 7 |
| CC(C(=O)O)N1c2nc(-c3ccc(Cl)cc3)c(C#N)c(=O)n2NC1c1ccccc1O (centres unmarked) |  | ATCC25923 | 10 µg/mL, 24 h | 14 |
| CN[C@H](CC(C)C)C(=O)N[C@H]1C(=O)N[C@@H](CC(N)=O)C(=O)N[C@H]2C(=O)N[C@H]3C(=O)N[C@H](C(=O)N[C@H](C(=O)O)c4cc(O)cc(O)c4-c4cc3ccc4O)[C@H](O)c3ccc(c(Cl)c3)Oc3cc2cc(c3O[C@@H]2O[C@H](CO)[C@@H](O)[C@H](O)[C@H]2O[C@H]2C[C@](C)(N)[C@H](O)[C@H](C)O2)Oc2ccc(cc2Cl)[C@H]1O | disc diffusion | ATCC29213 | 31.2 µg/disc, 24 h | 18 |
| O=C(O)c1cn(C2CC2)c2cc(N3CCNCC3)c(F)cc2c1=O |  | SG511 | 1000 µg/mL | 18 |
| CC(=O)C1=C(C)N2NC(C)(c3ccccc3O)N(C(C)C(=O)O)C2=NC1c1ccc(Cl)cc1 (centres unmarked) |  | ATCC25923 | 15 µg/mL, 24 h | 17 |
| CC(C)Cc1nn(-c2nc3ccc(Br)cc3s2)c2c1C(=O)c1ccccc1-2 | well diffusion | NCIM5021 | 125 µg/mL | 11 |
| CC[C@H]1OC(=O)[C@H](C)[C@@H](O[C@H]2C[C@@](C)(OC)[C@@H](O)[C@H](C)O2)[C@H](C)[C@@H](O[C@@H]2O[C@H](C)C[C@H](N(C)C)[C@H]2O)[C@](C)(O)C[C@@H](C)/C(=N\OCOCCOC)[C@H](C)[C@@H](O)[C@]1(C)O | disc diffusion | ATCC6538 | 20000 µg/mL, 24 h | 20 |
| CCOC(=O)C1=C(C)N2NC(c3ccccc3O)N(C(Cc3c[nH]c4ccccc34)C(=O)O)C2=NC1c1ccc(Cl)cc1 (centres unmarked) |  | ATCC25923 | 10 µg/mL, 24 h | 19 |
| CC1(C)S[C@@H]2[C@H](NC(=O)[C@H](N)c3ccc(O)cc3)C(=O)N2[C@H]1C(=O)O | disc diffusion | ATCC29213 | 500 µg/mL | 10.8 |
| Cc1ccc2nc(-n3nc(CC(C)C)c4c3-c3ccccc3C4=O)sc2c1 | well diffusion | NCIM5021 | 500 µg/mL | 11 |
| CC(C(=O)O)N1C2=NC(c3ccc(Cl)cc3)C3=C(OC(C)(C)OC3=O)N2NC1(C)c1ccccc1O (centres unmarked) |  | ATCC25923 | 10 µg/mL, 24 h | 10 |
| CC(C)c1nn(-c2nc3ccc(Br)cc3s2)c2c1C(=O)c1ccccc1-2 | well diffusion | NCIM5021 | 250 µg/mL | 11 |
| N#Cc1c(-c2ccc(Cl)cc2)nc2n(c1=O)NC(c1ccccc1O)N2C(Cc1c[nH]c2ccccc12)C(=O)O (centres unmarked) |  | ATCC25923 | 10 µg/mL, 24 h | 18 |
